Tests used:
[1] = Agonist activity at ComD1 receptor in Streptococcus pneumoniae D39 harboring pcomX/lacZ reporter gene incubated for 30 mins by ONPG based beta-galactosidase assay
Summary of the method: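 Dose-response in wild-type lacZ reporter strains (comX promoter; D39 for ComD1, TIGR4 for ComD2) producing native CSP. Peptides tested over a range of concentrations. β-gal read-out (Miller units) normalized to native CSP. EC50 reported with 95% confidence interval.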

Homo sapiens = species: Homo sapiens; assay: Metabolic stability in aqueous ammonium carbonate solution assessed as trypsin/chymotrypsin (unknown origin)-mediated drug degradation by measuring half life at 0.05 ug/ml incubated in shaking conditions and measured for 24 hrs by RP-HPLC analysis

`CC[C@H](C)[C@H](NC(=O)[C@H](Cc1ccccc1)NC(=O)[C@H](CC(=O)O)NC(=O)[C@H](CCCNC(=N)N)NC(=O)[C@H](Cc1ccccc1)NC(=O)[C@H](Cc1ccccc1)NC(=O)[C@H](CCCCN)NC(=O)[C@H](CO)NC(=O)[C@H](CC(C)C)NC(=O)[C@H](CCCNC(=N)N)NC(=O)[C@H](CCSC)NC(=O)[C@@H](N)CCC(=O)O)C(=O)N[C@@H](CC(C)C)C(=O)N[C@@H](CCC(N)=O)C(=O)N[C@@H](CCCNC(=N)N)C(=O)N[C@@H](CCCCN)C(=O)N[C@@H](CCCCN)C(=O)O` gave an EC50 [1] of 10 nM and a T1/2 (Homo sapiens) of 1.5 h.
